# CRFBP-R2 block: antagonists of CRF-BP/CRF-R2 complex, primary screen, cell-based, HEK293, calcium dye fluorescence, uHTS | CRF-induced calcium fluorescence | inhibition, % at 11.8 µM | 0.59% of 350,000 active | AID 588475, 2011;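 active = inhibition of the ligand-induced calcium signal above about 50% at the single tested concentration, limit read from the data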
# KLK7 zymogen act: proKLK7 zymogen activators, primary screen, biochemical, fluorescence intensity. 0.9% of 370,000 active. Kallikrein-7 (Homo sapiens), P49862. AID 652039, 2013. purified proKLK7, EDANS-DABCYL substrate fluorescence; 100% is mature enzyme control, 0% vehicle. activation, % at 7 µM;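 active = activation above the mean of all tested compounds plus 3 SD, computed per campaign excluding outliers beyond control limits, cut at about 13% in these data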
# Target sequence (P49862 whole entry, looked up): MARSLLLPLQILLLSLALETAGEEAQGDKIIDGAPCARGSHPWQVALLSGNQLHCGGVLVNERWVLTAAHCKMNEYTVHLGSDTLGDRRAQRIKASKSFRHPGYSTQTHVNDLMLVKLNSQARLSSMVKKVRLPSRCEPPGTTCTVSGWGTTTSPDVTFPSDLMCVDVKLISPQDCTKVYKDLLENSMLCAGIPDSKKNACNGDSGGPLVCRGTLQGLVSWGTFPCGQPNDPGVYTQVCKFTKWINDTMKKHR
# CRFR2-BP ag: agonists of CRF-BP/CRF-R2 complex, primary screen, cell-based, HEK293, calcium dye fluorescence, uHTS. CRF-binding protein / CRF receptor 2 complex (human). calcium dye fluorescence (FLIPR); percent of saturating CRF peptide response. activation, % at 13.2 µM. 0.46% of 350,000 active. AID 588473, 2011;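 active = activation of at least 50%, plus an integration ratio under a set limit after plate pattern correction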;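 note: plate controls were neutral control wells without compound for no effect and CRF at EC100 for full effect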
# DDE Tn6 FP inh: inhibitors of Tn6 peptide binding to fibrin DD(E), primary screen, biochemical, fluorescence polarization, human fibrin, Tn6 probe; AID 720509, 2013; 0.21% of 370,000 active; inhibition, % at 8.3 µM; Fibrin DD(E) TRITC-Tn6 fluorescence polarization displacement;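 active = inhibition above a per-campaign cutoff: mean of compounds within control limits plus 3 SD, cut at about 15% in these data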;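 note: 0% = median of all compound wells on the plate and 100% = blocking peptide control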
# CendR NRP1 mod: modulators of CendR peptide binding to NRP-1, primary screen, biochemical, fluorescence polarization, uHTS | inhibition, % at 25 µM | FAM-RPARPAR peptide binding to NRP-1 | AID 602438, 2012 | Neuropilin-1 (Homo sapiens), O14786 | 0.85% of 360,000 active;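 active = inhibition or corrected inhibition above about 18%, plus a signal ratio from 0.5 to 1.5, limit read from the data, passing the limit was not always enough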
# DDE Tn7 FP inh: inhibitors of Tn7 peptide binding to fibrin DD(E), primary screen, biochemical, fluorescence polarization, human fibrin, Tn7 probe; Fibrinogen beta chain (Homo sapiens), P02675; FP displacement of FITC-Tn7 peptide from fibrin DD(E); 0% = median of compound wells per plate; inhibition, % at 8.3 µM; 0.13% of 370,000 active;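 active = inhibition above the mean of compounds falling within the control limits plus 3 SD of them, cut at about 14% in these data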;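 note: 0% = plate median of compound wells and 100% = 10 µM Aha-Tn7 peptide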
#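 System: human fibrin DD(E); quantity: Fibrin-DD(E) at 2 µM final; also added: fluorescent Tn7 probe at 0.1 µM; compound dosing: single nominal test concentration of 8.3 µM per compound; schedule: 10 min preincubation, 3 h with tracer, room temperature; detection: fluorescence polarization of the labelled Tn7 tracer; repeats: one replicate per compound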
# KLK7 act conf: proKLK7 zymogen activators, confirmation, biochemical, fluorescence intensity, triplicate | shares compounds with KLK7 zymogen act | purified proKLK7, EDANS-DABCYL substrate fluorescence; scaled: vehicle 0, mature enzyme 100 | activation, % at 7 µM | 68% of 3,200 active | AID 686949, 2013;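 active = activation, as change over the incubation, above the mean of all tested compounds plus 3 SD, cut at about 13% in these data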
# EDANS-DABCYL int: EDANS-DABCYL substrate optical interference, artefact control for kallikrein-7 zymogen activator project, biochemical, fluorescence intensity, high throughput; 80% of 3,200 active; no enzyme, 4 h; solvent 0%, active enzyme control 100%; shares compounds with KLK7 zymogen act; activation, % at 7 µM; AID 686952, 2013;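 active = activation above the all-compound mean plus 3 SD, ignoring values outside control-based bounds, cut at about 4.8% in these data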;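 note: value is the 4 h activation minus the activation read at time zero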
# * hit, by the source's call; . = no result given. Only some compounds are listed: those with a hit (about 2.9% of all), similar ones and a draw of the others.
SMILES,CRFBP-R2 block,KLK7 zymogen act,CRFR2-BP ag,DDE Tn6 FP inh,CendR NRP1 mod,DDE Tn7 FP inh,KLK7 act conf,EDANS-DABCYL int
CN(C)Cc1c(O)ccc2c(-c3ccccc3)cc(=O)oc12,1.8,12.8*,-3.4,-6.7,4.1,-7.5,25.9*,25.5*
O=C(Nc1cccc([N+](=O)[O-])c1)OCc1ccc2c(c1)OCO2,.,-0.2,.,-5.7,.,7.9,.,.
CCOC(=O)NC[C@@]1(C(=O)OC)CC(=O)N(C)[C@@H]1c1ccccc1,.,0.1,.,-1.3,.,-0.8,.,.
COc1ccc2c(c1OC)C(=O)OC2CC(=O)c1ccc(O)cc1 (stereo not drawn),19.1,20.5*,-1.3,-5.0,4.9,-1.6,7.2,6.3*
O=C(NC(CO)(CO)CO)c1coc(=O)c(Br)c1,8.2,40.6*,-1.0,-9.9,6.1,-4.3,54.2*,53.6*
O=C1c2ccccc2NC(c2cccc(O)c2)N1Cc1ccco1 (stereo not drawn),-5.1,27.3*,-0.2,-0.8,-0.8,4.8,29.4*,28.5*
CCN(CC(=O)NCc1cccs1)C(=O)/C=C/c1cc(OC)ccc1OC,-5.5,66.9*,-1.5,0.7,3.2,-1.0,71.5*,70.8*
O=C(CSc1nc2ccccc2nc1N1CCOCC1)NCc1ccc(Cl)cc1Cl,.,0.3,.,9.2,.,1.2,.,.
Cc1ccc(NC(=S)NNC(=O)CSc2nnc(SCc3cccc4ccccc34)s2)cc1,.,0.2,.,-7.6,.,4.7,.,.
C=CCNC(=O)/C(C#N)=C/c1c(N2CCN(c3cccc(Cl)c3)CC2)nc2c(C)cccn2c1=O,-0.1,13.5*,2.8,4.9,-19.1,1.8,-2.6,32.9*
CC(=O)Oc1ccc2cc(-c3cccnc3)c(=O)oc2c1,79.3*,265.5*,0.2,5.7,11.7,2.4,72.1*,71.9*
COc1ccccc1N1C(=O)CC(N(O)c2ccccc2)C1=O (stereo not drawn),-6.8,117.5*,-1.4,-2.0,-1.1,-2.0,191.9*,195.4*
CN(C(=O)CN1C(=O)S/C(=C\c2ccccc2Cl)C1=O)C1CCS(=O)(=O)C1 (stereo not drawn),-12.3,-0.3,0.3,4.2,4.0,5.9,.,.
CNc1cncc(-c2ccc(CN(C)C)cc2)n1,.,116.0*,.,3.6,-5.0,-0.3,72.3*,82.2*
O=C1CCC2(CCCCC2)N1CCCO,.,0.0,.,1.5,.,1.4,.,.
CC1(C)CC(=O)c2cc(OCC(=O)NCCN3CCOCC3)ccc2O1,4.4,16.3*,-1.2,-3.9,4.6,-7.3,25.3*,25.5*
COc1cccc2c3c(c(C)nc12)CC(C)O3 (stereo not drawn),6.2,47.8*,1.4,-2.0,9.8,-0.6,8.2,11.8*
Cc1ccccc1N1C(=O)CC(N(O)c2ccccc2)C1=O (stereo not drawn),-19.7,362.9*,-1.4,-1.8,4.3,-2.5,316.9*,330.3*
CSCCC(NS(=O)(=O)c1ccccc1)C(=O)OCc1cc(=O)oc2cc(O)ccc12 (stereo not drawn),-0.1,435.4*,2.0,0.3,1.5,-2.8,497.9*,529.0*
COC(=O)[C@@]12CCCCC3=C1N(CCC3)C(=O)[C@H]2CC(=O)NCc1cccc(C(F)(F)F)c1,.,-0.5,.,5.6,.,3.9,.,.
Clc1cccc(COn2c(-c3ccc(Cl)cc3Cl)nc3ncccc32)c1,-4.6,0.7,1.4,-8.7,4.6,-2.2,.,.
